Source: ChEMBL document CHEMBL3813699, “Structure-Activity Relationships of a Diverse Class of Halogenated Phenazines That Targets Persistent, Antibiotic-Tolerant Bacterial Biofilms and Mycobacterium tuberculosis” (J Med Chem, 2016)
pIC50: −log10 of the molar value. Converted amounts (≈) assume the structure as drawn.

Legend:
Staphylococcus aureus [1] = experiment: Antibacterial activity against methicillin-resistant Staphylococcus aureus BAA-1707 incubated for 16 to 18 hrs by broth microdilution method; type: functional
[2] = Induction of hemolysis in human RBC at 200 uM incubated for 1 hr; type: cell-based, Erythrocyte; conditions: red blood cells, read-out: Activity
Summary of the method: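 Human RBCs (EDTA), washed three times in Tris-buffered saline pH 7.2; 2% hRBC with compound at final 200 µM, 1 h 37 °C; supernatant OD405; % hemolysis relative to DMSO (0%) and Triton X (100%).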

Staphylococcus aureus [3] = experiment: Antibacterial activity against methicillin-resistant Staphylococcus aureus BAA-44 incubated for 16 to 18 hrs by broth microdilution method; type: functional
Staphylococcus aureus [4] = experiment: Antibiofilm activity against methicillin-resistant Staphylococcus aureus isolate 2 assessed as biofilm eradication incubated for 24 hrs by CBD assay; type: functional; conditions: for MBC: Staphylococcus aureus, isolate 2, 24 h
Summary of the method: (§1)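 Calgary Biofilm Device: pegs inoculated with mid-log culture diluted 1,000-fold in TSB + 0.5% glucose, 24 h 37 °C; washed pegs challenged with 2-fold dilutions 24 h 37 °C; pegs moved to fresh TSBG 24 h; MBEC = lowest concentration leaving no turbidity; 2–6 independent experiments.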

Staphylococcus aureus [5] = experiment: Antibacterial activity against methicillin-resistant Staphylococcus aureus clinical isolate 2 incubated for 16 to 18 hrs by broth microdilution method; type: functional
[6] = test system: Staphylococcus epidermidis; experiment: Antibacterial activity against Staphylococcus epidermidis ATCC 12228 incubated for 16 to 18 hrs by broth microdilution method; type: functional
Enterococcus faecium [7] = experiment: Antibacterial activity against vancomycin-resistant Enterococcus faecium ATCC 700221 incubated for 16 to 18 hrs by broth microdilution method; type: functional
[8] = test system: Mycobacterium tuberculosis; experiment: Antibacterial activity against Mycobacterium tuberculosis H37Ra ATCC 25177 after 7 days by two-fold serial dilution method; type: functional; conditions: H37Ra ATCC 25177, 168 h
Enterococcus faecium [9] = experiment: Antibiofilm activity against […]-resistant Enterococcus faecium ATCC 700221 assessed as biofilm eradication incubated for 24 hrs by CBD assay; type: functional; conditions: for MBC: Enterococcus faecium, ATCC 700221, 24 h; summary of the method: as §1
[10] = test system: Staphylococcus epidermidis; experiment: Antibacterial activity against methicillin-resistant Staphylococcus epidermidis ATCC 35984 incubated for 16 to 18 hrs by broth microdilution method; type: functional
HeLa = experiment: Cytotoxicity against human HeLa cells after 24 hrs by LDH release assay; type: cell-based
Summary of the method: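 HeLa in DMEM + 10% FBS, 37 °C 5% CO2, at 70–80% confluence treated with 25, 50, 100 µM for 24 h; DMSO vehicle; Triton X-100 2% v/v max-LDH control, medium-only negative; supernatant with LDH reaction mix 30 min room temperature, stopped, absorbance 490 nm.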

[11] = test system: Staphylococcus epidermidis; experiment: Antibacterial activity against methicillin-resistant Staphylococcus epidermidis ATCC 35984 assessed as biofilm eradication incubated for 24 hrs by CBD assay; type: functional; conditions: for MBC: Staphylococcus epidermidis, ATCC 35984, 24 h; summary of the method: as §1
Staphylococcus aureus [12] = experiment: Antibiofilm activity against methicillin-resistant Staphylococcus aureus BAA-1707 assessed as biofilm eradication incubated for 24 hrs by CBD assay; type: functional; conditions: for MBC: Staphylococcus aureus, BAA-1707, 24 h; summary of the method: as §1

| Structure (SMILES) | MIC (Staphylococcus aureus [1]) [µM] | hemolysis at 1 h, 200 µM [2] [%] | MIC (Staphylococcus aureus [3]) [µM] | MBEC (Staphylococcus aureus [4]) [µM] | MBC (Staphylococcus aureus [4]) [µM] | MIC (Staphylococcus aureus [5]) [µM] | MIC [6] [µM] | MIC (Enterococcus faecium [7]) [µM] | MIC [8] [µM] | MBEC (Enterococcus faecium [9]) [µM] | MBC (Enterococcus faecium [9]) [µM] | MIC [10] [µM] | pIC50 (HeLa) | MBEC [11] [µM] | MBC [11] [µM] | MBEC (Staphylococcus aureus [12]) [µM] | MBC (Staphylococcus aureus [12]) [µM] |
| --- | --- | --- | --- | --- | --- | --- | --- | --- | --- | --- | --- | --- | --- | --- | --- | --- | --- |
| Oc1c(Br)cc(Br)c2nc3cc4ccccc4cc3nc12 | 50 (≈ 20.2 µg/mL) | ≤ 1 | 75 (≈ 30.3 µg/mL) | >200 | 200 (≈ 80.8 µg/mL) | > 100 | 12.5 (≈ 5.05 µg/mL) |  |  |  |  |  |  |  |  |  |  |
| C=CCc1cc(Br)c2nc3ccccc3nc2c1O |  |  |  |  |  | > 100 | > 100 | > 100 |  |  |  |  |  |  |  |  |  |
| CN[C@@H]1[C@H](O[C@H]2[C@H](O[C@H]3[C@H](O)[C@@H](O)[C@H](N=C(N)N)[C@@H](O)[C@@H]3N=C(N)N)O[C@@H](C)[C@]2(O)C=O)O[C@@H](CO)[C@H](O)[C@H]1O [STREPTOMYCIN] |  |  |  |  |  |  |  |  | 1.32 (≈ 0.768 µg/mL) |  |  |  |  |  |  |  |  |
| Oc1c(Cl)cc(Br)c2nc3ccccc3nc12 |  | ≤ 1 | 3.13 (≈ 0.969 µg/mL) | >1000 | 62.5 (≈ 19.3 µg/mL) |  | 3.13 (≈ 0.969 µg/mL) | 6.25 (≈ 1.93 µg/mL) |  | 11.7 | 11.7 (≈ 3.62 µg/mL) | 1.56 (≈ 0.483 µg/mL) | < 4.00 | 375 | 31.3 (≈ 9.69 µg/mL) |  |  |
| CCCCCCCCCC(=O)N[C@@H](Cc1c[nH]c2ccccc12)C(=O)N[C@H](CC(N)=O)C(=O)N[C@@H](CC(=O)O)C(=O)N[C@@H]1C(=O)NCC(=O)N[C@@H](CCCN)C(=O)N[C@@H](CC(=O)O)C(=O)N[C@H](C)C(=O)N[C@@H](CC(=O)O)C(=O)NCC(=O)N[C@H](CO)C(=O)N[C@@H]([C@H](C)CC(=O)O)C(=O)N[C@@H](CC(=O)c2ccccc2N)C(=O)O[C@@H]1C [DAPTOMYCIN] |  | 1.7 |  |  |  |  |  |  |  |  |  |  |  |  |  |  |  |
| Oc1c(Br)cc(Br)c2nc3ccc(Br)cc3nc12 | 0.2 (≈ 0.0866 µg/mL) | 2.1 |  | 25 | 50 (≈ 21.6 µg/mL) |  | 3.13 (≈ 1.35 µg/mL) | 0.78 (≈ 0.338 µg/mL) |  |  |  | 3.13 (≈ 1.35 µg/mL) |  |  |  | 12.5 | 12.5 (≈ 5.41 µg/mL) |
| Oc1c(I)cc(Cl)c2nc3ccccc3nc12 | 3.13 (≈ 1.12 µg/mL) | ≤ 1 | 12.5 (≈ 4.46 µg/mL) | 250 | 93.8 (≈ 33.4 µg/mL) | 25 (≈ 8.91 µg/mL) | 25 (≈ 8.91 µg/mL) | 6.25 (≈ 2.23 µg/mL) |  |  |  | 25 (≈ 8.91 µg/mL) |  | 250 | 125 (≈ 44.6 µg/mL) |  |  |
| Cc1nc2c(Br)cc(Br)c(O)c2nc1C |  | ≤ 1 | 6.25 (≈ 2.07 µg/mL) | 1500 | 125 (≈ 41.5 µg/mL) |  | 12.5 (≈ 4.15 µg/mL) | 25 (≈ 8.3 µg/mL) |  |  |  |  |  |  |  |  |  |
| CN[C@@H](CC(C)C)C(=O)N[C@H]1C(=O)N[C@@H](CC(N)=O)C(=O)N[C@H]2C(=O)N[C@H]3C(=O)N[C@H](C(=O)N[C@@H](C(=O)O)c4cc(O)cc(O)c4-c4cc3ccc4O)[C@H](O)c3ccc(c(Cl)c3)Oc3cc2cc(c3O[C@H]2O[C@@H](CO)[C@H](O)[C@@H](O)[C@@H]2O[C@@H]2C[C@@](C)(N)[C@@H](O)[C@@H](C)O2)Oc2ccc(cc2Cl)[C@H]1O |  | ≤ 1 |  | >2000 | 3 (≈ 4.35 µg/mL) |  | 1.17 (≈ 1.7 µg/mL) | > 100 |  | 150 | > 200 |  |  | >2000 | 3 (≈ 4.35 µg/mL) | >2000 | 3.9 (≈ 5.65 µg/mL) |
| O=C(O)CN(CCN(CC(=O)O)CC(=O)O)CC(=O)O [EDETIC ACID] |  | 3 |  | >2000 | 2000 (≈ 584 µg/mL) |  |  |  |  |  |  |  |  | >2000 | 1000 (≈ 292 µg/mL) |  |  |
| Oc1c(Br)cc(Br)c2nccnc12 | 6.25 (≈ 1.9 µg/mL) | 1.8 | 12.5 (≈ 3.8 µg/mL) | >2000 | 1500 (≈ 456 µg/mL) | 25 (≈ 7.6 µg/mL) | 18.8 (≈ 5.71 µg/mL) | 100 (≈ 30.4 µg/mL) |  |  |  | 18.8 (≈ 5.71 µg/mL) | < 4.00 |  |  |  |  |
| CCCCc1cc(Br)c(O)c2nc3ccccc3nc12 |  | 11.5 |  | 188 | 46.9 (≈ 15.5 µg/mL) | 3.13 (≈ 1.04 µg/mL) |  | 0.78 (≈ 0.258 µg/mL) |  | 2 | 2 (≈ 0.662 µg/mL) |  |  | 23.5 | 11.7 (≈ 3.88 µg/mL) | 62.5 | 46.9 (≈ 15.5 µg/mL) |
| Oc1c(Br)cc(Br)c2nc3cc(Br)c(Br)cc3nc12 | 12.5 (≈ 6.4 µg/mL) | ≤ 1 | 25 (≈ 12.8 µg/mL) |  |  | 6.25 (≈ 3.2 µg/mL) | 0.08 (≈ 0.0409 µg/mL) | 0.39 (≈ 0.2 µg/mL) | > 50 | 0.39 | 0.39 (≈ 0.2 µg/mL) |  | < 4.00 | 6.25 | 1.56 (≈ 0.798 µg/mL) | 50 | 6.25 (≈ 3.2 µg/mL) |
